# Data from ChEMBL document CHEMBL4400568, “The design of 1,4-naphthoquinone derivatives and mechanisms underlying apoptosis induction through ROS-dependent MAPK/Akt/STAT3 pathways in human lung cancer cells” (Bioorg Med Chem, 2019).
# Activity calls are given as the source filed them. The calls are words filed in the database; no cut-off is given here.
# Legend:
# A549 [1] = experiment: Cell cycle arrest in human A549 cells assessed as increase in p27 levels at 3 uM by Western blot analysis; assay type: functional, cell-based; settings: TDE = time-dependent effect
# How it was run: (§1)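 A549 cells exposed to 3 μM for 3, 6, 12 or 24 h; where NAC is used, 10 mM NAC is added 30 min before 24 h treatment. Lysate protein (30 μg) is run on 12% SDS-PAGE, blotted to nitrocellulose, blocked in 5% milk, primary antibody overnight at 4°C, then HRP anti-IgG. β-actin loading control; densitometry; three independent experiments, mean ± SD.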
# A549 [2] = experiment: Inhibition of ERK in human A549 cells assessed as decrease in STAT3 phosphorylation at 3 uM after 24 hrs in presence of NAC by Western blot analysis; assay type: cell-based
# How it was run: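 A549 cells pretreated with 10 mM NAC for 30 min, then exposed to compound for 24 h. Lysate protein (30 μg) resolved on 12% SDS-PAGE and transferred to nitrocellulose. Probed with primary antibodies overnight at 4°C, then HRP secondary. Band densities from three independent experiments, mean ± SD.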
# A549 [3] = experiment: Induction of ROS generation in human A549 cells assessed as intracellular ROS level at 3 uM after 24 hrs by DCFH-DA staining-based flow cytometric analysis (reference value: 51.8%); assay type: functional
# How it was run: (§2)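 A549 cells loaded with DCFH-DA (10 μM per legend) for 30 min, then exposed to 3 μM at 37°C for 3, 6, 12 or 24 h. After two PBS washes, intracellular fluorescence is quantified by flow cytometry. Three independent experiments, mean ± SD.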
# [4] = molecular target: T1, c-Jun N-terminal kinase, JNK (Homo sapiens) (UniProt P45983+P53779+P45984); experiment: Modulation of JNK in human A549 cells assessed as increase in cleaved caspase-3 measured after 24 hrs in presence of JNK inhibitor-SP600125 by Western blot analysis; assay type: cell-based
# A549 [5] = experiment: Cell cycle arrest in human A549 cells assessed as decrease in CDK4/6 levels at 3 uM by Western blot analysis; assay type: functional, cell-based; settings: TDE = time-dependent effect; how it was run: as §1
# A549 [6] = experiment: Modulation of ERK in human A549 cells assessed as increase in cleaved caspase-3 measured after 24 hrs in presence of ERK inhibitor-FR180204 by Western blot analysis; assay type: cell-based
# How it was run: (§3)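 A549 cells pre-incubated for 30 min with 12.1 μM kinase inhibitor: SB203580 (p38), SP600125 (JNK), FR180204 (ERK) or LY10249 (Akt). Compound treatment followed for 24 h. Lysates (30 μg protein) analysed by 12% SDS-PAGE and nitrocellulose immunoblot with HRP detection. Three independent experiments, mean ± SD.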
# [7] = molecular target: T2, MAP kinase p38 (Homo sapiens) (UniProt O15264+Q15759+Q16539+P53778); experiment: Modulation of p38 MAPK in human A549 cells assessed as increase in cleaved caspase-3 level measured after 24 hrs in presence of p38 inhibitor SB203580 by Western blot analysis; assay type: cell-based; how it was run: as §3
# A549 [8] = experiment: Cell cycle arrest in human A549 cells assessed as accumulation of cells at S phase at 3 uM after 3 hrs by propidium iodide staining-based flow cytometric analysis (reference value: 13.85%); assay type: functional
# A549 [9] = experiment: Cell cycle arrest in human A549 cells assessed as increase in p21 levels at 3 uM by Western blot analysis; assay type: functional, cell-based; settings: TDE = time-dependent effect; how it was run: as §1
# [10] = molecular target: T2, MAP kinase p38 (Homo sapiens); experiment: Modulation of p38 MAPK in human A549 cells assessed as reduction in STAT3 phosphorylation measured after 24 hrs in presence of p38 inhibitor SB203580 by Western blot analysis; assay type: cell-based; how it was run: as §3
# A549 [11] = experiment: Induction of apoptosis in human A549 cells assessed as late apoptotic cells at 3 uM after 6 hrs by Annexin V-FITC/propidium iodide staining-based flow cytometric analysis (reference value: 4.52%); assay type: functional
# A549 [12] = experiment: Modulation of ERK in human A549 cells assessed as decrease in STAT3 phosphorylation measured after 24 hrs in presence of ERK inhibitor FR180204 by Western blot analysis; assay type: cell-based
# A549 [13] = experiment: Induction of apoptosis in human A549 cells assessed as nuclear condensation at 3 uM by Annexin V-FITC/propidium iodide staining-based flow cytometric analysis; assay type: functional, cell-based; settings: TDE = time-dependent effect
# How it was run: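 A549 cells seeded at 1 × 10⁵ cells/well, exposed to 3 μM for 3, 6, 12 and 24 h. Then incubated in binding buffer and stained with Annexin V-FITC and PI for 20 min in the dark. Apoptotic cells were scored by fluorescence microscopy and flow cytometry. Three independent experiments, mean ± SD.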
# A549 [14] = experiment: Cell cycle arrest in human A549 cells assessed as accumulation of cells at G1 phase at 3 uM after 6 hrs by propidium iodide staining-based flow cytometric analysis (reference value: 57.65%); assay type: functional
# A549 [15] = experiment: Induction of apoptosis in human A549 cells assessed as increase in cleaved caspase-3 expression at 3 uM by Western blot analysis; assay type: functional, cell-based; settings: TDE = time-dependent effect; how it was run: as §1
# A549 [16] = experiment: Induction of apoptosis in human A549 cells assessed as early apoptotic cells at 3 uM after 3 hrs by Annexin V-FITC/propidium iodide staining-based flow cytometric analysis (reference value: 2.73%); assay type: functional
# A549 [17] = experiment: Induction of ROS generation in human A549 cells assessed as intracellular ROS level at 3 uM after 3 hrs by DCFH-DA staining-based flow cytometric analysis (reference value: 51.8%); assay type: functional; how it was run: as §2
# A549 [18] = experiment: Induction of apoptosis in human A549 cells assessed as increase in cleaved caspase-3 at 3 uM measured after 24 hrs in presence of NAC by Western blot analysis; assay type: functional, cell-based; how it was run: as §1
# [19] = molecular target: T1, c-Jun N-terminal kinase, JNK (Homo sapiens); experiment: Activation of JNK phosphorylation in human A549 cells at 3 uM after 24 hrs in presence of NAC by Western blot analysis; assay type: cell-based; how it was run: as §1
# NCI-H460 = experiment: Cytotoxicity against human NCI-H460 cells assessed as reduction in cell viability after 24 hrs by MTT assay; assay type: functional, cell-based
# How it was run: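 Log-phase cells seeded at 1 × 10⁴ per well. Lung cancer lines (A549, NCI-H23, NCI-H460) and normal lines (IMR-90, QSG-7701, HEK-293A) each exposed to 1, 3, 10, 30 and 100 μM for 24 h. MTT (5 mg/mL stock) added for 2 h at 37°C, formazan dissolved in DMSO, absorbance read at 490 nm. Three independent experiments, mean ± SD.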
# A549 [20] = experiment: Cell cycle arrest in human A549 cells assessed as accumulation of cells at G1 phase at 3 uM by propidium iodide staining-based flow cytometric analysis; assay type: functional; settings: TDE = time-dependent effect
# A549 [21] = experiment: Induction of apoptosis in human A549 cells assessed as early apoptotic cells at 3 uM after 12 hrs by Annexin V-FITC/propidium iodide staining-based flow cytometric analysis (reference value: 2.73%); assay type: functional
# [22] = molecular target: T1, c-Jun N-terminal kinase, JNK (Homo sapiens); experiment: Modulation of JNK in human A549 cells assessed as decrease in STAT3 phosphorylation measured after 24 hrs in presence of JNK inhibitor SP600125 by Western blot analysis; assay type: cell-based; how it was run: as §3
# A549 [23] = experiment: Induction of apoptosis in human A549 cells assessed as early apoptotic cells at 3 uM after 6 hrs by Annexin V-FITC/propidium iodide staining-based flow cytometric analysis (reference value: 2.73%); assay type: functional
# [24] = molecular target: RAC-alpha serine/threonine-protein kinase (Homo sapiens) (UniProt P31749); experiment: Modulation of AKT in human A549 cells assessed as increase in p27 levels measured after 24 hrs in presence of Akt inhibitor-LY10249 by Western blot analysis; assay type: cell-based; how it was run: as §3
# RAC-alpha serine/threonine-protein kinase (Homo sapiens), sequence (P31749 whole entry): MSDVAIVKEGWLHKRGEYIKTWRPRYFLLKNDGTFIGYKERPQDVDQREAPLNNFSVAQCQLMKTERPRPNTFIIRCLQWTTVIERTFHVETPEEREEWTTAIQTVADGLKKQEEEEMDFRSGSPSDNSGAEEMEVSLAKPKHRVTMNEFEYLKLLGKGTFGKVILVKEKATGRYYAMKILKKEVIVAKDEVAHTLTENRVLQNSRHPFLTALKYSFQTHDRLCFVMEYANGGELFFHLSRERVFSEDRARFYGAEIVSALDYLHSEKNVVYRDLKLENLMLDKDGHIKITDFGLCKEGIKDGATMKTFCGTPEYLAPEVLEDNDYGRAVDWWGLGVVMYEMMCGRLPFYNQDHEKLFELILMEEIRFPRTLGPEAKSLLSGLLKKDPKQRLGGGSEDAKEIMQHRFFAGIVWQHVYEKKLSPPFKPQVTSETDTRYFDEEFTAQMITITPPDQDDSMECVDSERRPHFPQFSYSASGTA
Activity [4],Activity [7],Activity [10],Activity [19],SMILES,Activity (A549 [1]),inhibition (A549 [2]),Activity (A549 [3]) [%],Activity (A549 [5]),Activity (A549 [6]),Activity (A549 [8]) [%],Activity (A549 [9]),Activity (A549 [11]) [%],Activity (A549 [12]),Activity (A549 [13]),Activity (A549 [14]) [%],Activity (A549 [15]),Activity (A549 [16]) [%],Activity (A549 [17]) [%],Activity (A549 [18]),Activity (NCI-H460),further results
inactive,inactive,inactive,inactive,CCCS(=O)(=O)C12OC1C(=O)c1c(OC)ccc(OC)c1C2=O (stereo not given),Tde,inactive,76.35,Tde,Active,11.61,Tde,7.11,Active,Tde,66.13,Tde,13.29,57.9,inactive,Active,Activity (A549 [20]): Tde; Activity (A549 [21]): 35.37%; Activity [22]: inactive; Activity (A549 [23]): 16.31%; Activity [24]: Active
inactive,inactive,inactive,inactive,CCCCCCCCCS(=O)(=O)C12OC1C(=O)c1c(OC)ccc(OC)c1C2=O (stereo not given),Tde,inactive,70.81,Tde,Active,9.45,Tde,6.43,Active,Tde,65.95,Tde,8.15,52.52,inactive,Active,Activity (A549 [20]): Tde; Activity (A549 [21]): 16.92%; Activity [22]: inactive; Activity (A549 [23]): 14.47%; Activity [24]: Active
